IC50 and Activity data for 21 compounds are collected here from ChEMBL document CHEMBL1137526, “The design and synthesis of N-1-alkylated-5-aminoarylalkylsubstituted-6-methyluracils as potential non-nucleoside HIV-1 RT inhibitors” (Bioorg Med Chem, 2007).

Calls of active or inactive are those of the source. The rule behind the calls is not given here.

Assay [1] concerns the target Human immunodeficiency virus type 1 reverse transcriptase (Human immunodeficiency virus 1, UniProt Q72547). Description: Inhibition of HIV1 reverse transcriptase by ELISA. Summed up:
(§1)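 Recombinant HIV-1 RT, non-radioactive ELISA. Oligo(dT) attached through its 5'-phosphate to the plate acts as primer on a poly(A) template (10 µg/ml). Read-out by streptavidin-alkaline phosphatase with PNPP.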
For orientation: In an ELISA, binding on a coated surface is turned into a signal by an enzyme label.

In assay [2] the target is Human immunodeficiency virus type 1 reverse transcriptase (Human immunodeficiency virus 1) (UniProt Q72547). Description: Inhibition of HIV1 reverse transcriptase upto 100 uM by ELISA. Summed up: as §1

One may read the IC50 as the concentration needed to halve the response being measured. In turn, `Cc1ccc(NCc2c(C)n(COCc3ccccc3)c(=O)[nH]c2=O)cc1` had an IC50 in assay [1] of 13.8 µM.

With `CCOCn1c(C)c(CNc2cc(C)ccc2C)c(=O)[nH]c1=O`, the IC50 in assay [1] is 26.2 µM.

`CCOCn1c(C)c(CN(C)c2ccccc2)c(=O)[nH]c1=O`: the outcome in assay [2] was inactive.

For `CCOCn1c(C)c(CNc2cccc3ccccc23)c(=O)[nH]c1=O`, in assay [2], the result was inactive.

Take `CCOCn1c(C)c(CNc2c(Cl)cc(Cl)cc2Cl)c(=O)[nH]c1=O`: the outcome in assay [2] was inactive.

`CCOCn1c(C)c(CNc2ccccc2[N+](=O)[O-])c(=O)[nH]c1=O` showed an IC50 in assay [1] greater than 100 µM.

The compound `Cc1c(CN(C)c2ccccc2)c(=O)[nH]c(=O)n1COCc1ccccc1` showed an IC50 in assay [1] of 3.49 µM. This counts as single-digit micromolar.

Turning to `Cc1c(CNC2CCCCC2)c(=O)[nH]c(=O)n1COCc1ccccc1`, in assay [1], it took 5.09 µM to reach half-maximal inhibition (IC50).

For the compound `CCOCn1c(C)c(CNc2cc(Cl)c(Cl)cc2Cl)c(=O)[nH]c1=O`, the IC50 in assay [1] was determined as 0.82 µM.

Turning to `Cc1c(CNc2ccccc2[N+](=O)[O-])c(=O)[nH]c(=O)n1COCc1ccccc1`, in assay [2], the result was inactive.

Consider `CCOCn1c(C)c(CNc2ccccn2)c(=O)[nH]c1=O`, for which the IC50 in assay [1] turned out to be 54.7 µM.

As for `CCOCn1c(C)c(CNc2c(C)cccc2C)c(=O)[nH]c1=O`, in assay [2], the result was inactive.

Regarding `Cc1c(CNc2c(Cl)cc(Cl)cc2Cl)c(=O)[nH]c(=O)n1COCc1ccccc1`, the outcome in assay [2] was inactive.

With `CCOCn1c(C)c(CNc2cccc([N+](=O)[O-])c2)c(=O)[nH]c1=O`, the result in assay [2] was inactive.

`CCOCn1c(C)c(CNc2ncccn2)c(=O)[nH]c1=O`: the result in assay [2] was inactive.

With `CCOCn1c(C)c(CNC2CCCCC2)c(=O)[nH]c1=O`, the outcome in assay [2] was inactive.

With `CCOCn1c(C)c(CNc2ccc([N+](=O)[O-])cc2)c(=O)[nH]c1=O`, the result in assay [2] was inactive.

Take `Cc1c(CNc2cccc([N+](=O)[O-])c2)c(=O)[nH]c(=O)n1COCc1ccccc1`: the result in assay [2] was inactive.

In the case of `Cc1c(CNc2ccc([N+](=O)[O-])cc2)c(=O)[nH]c(=O)n1COCc1ccccc1`, the result in assay [2] was inactive.

As for `Cc1c(CNc2cc(Cl)c(Cl)cc2Cl)c(=O)[nH]c(=O)n1COCc1ccccc1`, in assay [1], the half-maximal inhibitory concentration (IC50) was greater than 100 µM.

In the case of `CCOCn1c(C)c(CNc2ccc(C)cc2)c(=O)[nH]c1=O`, in assay [2], the result was inactive.
